Measurements collected from several papers.
Compare with care: the assays were run in different laboratories.
Target: Serine/threonine-protein kinase Nek3 (NEK3, Homo sapiens, UniProt P51956)
Sequence (P51956 1-506, as in one of the studies): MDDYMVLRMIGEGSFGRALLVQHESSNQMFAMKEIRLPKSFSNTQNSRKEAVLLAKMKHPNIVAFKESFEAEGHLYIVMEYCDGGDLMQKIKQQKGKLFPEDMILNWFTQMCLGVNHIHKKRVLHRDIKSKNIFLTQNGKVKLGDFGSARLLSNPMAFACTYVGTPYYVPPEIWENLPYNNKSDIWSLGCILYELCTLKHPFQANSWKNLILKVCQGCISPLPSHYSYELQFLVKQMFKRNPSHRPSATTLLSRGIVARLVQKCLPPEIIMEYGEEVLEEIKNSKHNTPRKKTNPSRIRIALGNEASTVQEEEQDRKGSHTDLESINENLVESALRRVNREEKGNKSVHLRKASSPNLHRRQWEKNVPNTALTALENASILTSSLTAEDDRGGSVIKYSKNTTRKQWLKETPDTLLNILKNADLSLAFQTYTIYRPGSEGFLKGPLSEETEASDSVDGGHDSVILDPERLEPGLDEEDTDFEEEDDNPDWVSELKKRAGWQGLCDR

| Compound | effect on | action | technique | tested at | measurement | value |
| --- | --- | --- | --- | --- | --- | --- |
| Cc1ccc(NC(=O)c2ccnc(C(F)(F)F)c2)cc1-c1cc(OCCO)nc(N2CCOCC2)c1 | binding |  |  | 1 µM | remaining binding | 95% |
| CCCCC(=O)Nc1ccc(-c2ccc3ncn(CCC)c(=O)c3c2)cn1 | binding |  | competition with immobilised ligand | 0.5 µM | remaining binding | 87% |
| CN1CCN(C(=O)c2ccc(NC(=O)Nc3ccc(N(C)c4ccnc(Nc5ccc(CS(C)(=O)=O)cc5)n4)cc3)cc2)CC1 | binding |  |  | 1 µM | remaining binding | 66% |
| CC(C)S(=O)(=O)c1ccc2nccc(Nc3ccc4sc(C5CCCC5)nc4c3)c2c1 | enzyme activity | inhibitor |  | 1 µM | activity vs control | 111% |
| C=CC(=O)N1CCC([C@@H]2CCNc3c(C(N)=O)c(-c4ccc(Oc5ccccc5)cc4)nn32)CC1 | enzyme activity | inhibitor |  | 1 µM | inhibition | 44% |
| Cc1cc(O)c(-c2ccc([C@@H](C)CN(C)C)cc2)c2c1[nH]c(=O)c1sccc12 | enzyme activity | inhibitor |  | 0.1 µM | inhibition | -5.15% |
| C1=C/COCc2cc(ccc2OCCN2CCCC2)Nc2nccc(n2)-c2cccc(c2)COC/1 | binding |  |  | 0.1 µM | remaining binding | 82% |
| C=CC(=O)N1CCC[C@@H](n2nc(-c3ccc(Oc4ccccc4)cc3)c3c(N)ncnc32)C1 | enzyme activity | inhibitor |  | 1 µM | inhibition | 5% |
